Bioassay records: PubChem BioAssay, Johns Hopkins Ion Channel Center
TRPC6 activator: mouse TRPC6 channel activation; Q61143; HEK293-TRPC6 membrane potential dye fluorescence; stronger effect = higher value; B-score at 10 µM; 0.13% of 310,000 active; AID 2550;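 active means B-score of the integrated fluorescence ratio above library mean plus 3 SD, and starting fluorescence ratio within library mean plus 5 SD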;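 further: higher score means more depolarization so channel activation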
TRPC6 inh: inhibitors of mouse TRPC6 channel. B-score at 10 µM. Q61143. 1.1% of 310,000 active. HEK293-TRPC6, membrane potential dye, ACh-evoked depolarization; stronger effect = lower value;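 active means B-score under library mean minus 3 SD, initial fluorescence not abnormally high, positive integrated signal ratio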;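 further: B-score derived from integrated fluorescence ratio over the kinetic read; more negative B-score means stronger inhibition of depolarization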
TRPC4 block: inhibitors of mouse TRPC4 channel | HEK293 TRPC4beta/mu-opioid, DAMGO-evoked Fluo4 calcium flux; stronger effect = lower value | B-score at 10 µM | 0.39% of 300,000 active | AID 2247;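 active means B-score over 3 SD under the library average, no early fluorescence shift, positive overall ratio signal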
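System: stable TRPC4beta/mu-opioid receptor HEK293 cells; Dosing: single-point compound dosing; Measured by: Fluo4 Ca2+ flux fluorescence; Read-out basis: per-well B score of integrated baseline-normalized Fluo4 ratio.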
TRPC4 potent: allosteric potentiators of mouse TRPC4 channel. AID 2227. Q9QUQ5. 0.42% of 310,000 active. HEK293 TRPC4beta/mu-opioid, DAMGO EC20, Fluo-4 Ca2+ flux; stronger effect = higher value. B-score at 10 µM;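 active means B-score of calcium response area above 5 SD of library B-scores, with initial fluorescence ratio within 5 SD of library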
TRPC4 act: opens the mouse TRPC4 cation channel; Q9QUQ5; HEK293 TRPC4beta/mu-opioid, Fluo4 calcium fluorescence; stronger effect = higher value; B-score at 10 µM; 0.49% of 310,000 active;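 active means B-score above 5 SD of library B-scores, and initial fluorescence ratio not above library mean plus 5 SD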;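 further: positive B-score marks a calcium rise read as TRPC4 activation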
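Incubation: 45 min room-temperature Fluo4 loading, 110 s read / System: HEK293 cells stably co-expressing mouse TRPC4beta and mu-opioid receptor / Signal: Fluo4 fluorescence, kinetic / Control set: buffer (low) and maximal DAMGO (high) / Measure: integrated baseline-normalised fluorescence ratio, converted to per-well B score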
A number is an active result. Sampled rows, rich in hits. Any-hit rate of the full collection: about 2.3%.

`CC1CCC(C(=O)c2c(O)c3ccccc3oc2=O)CC1` (stereo not drawn) gave TRPC6 activator inactive, TRPC6 inh inactive, TRPC4 block inactive, TRPC4 potent inactive and TRPC4 act 44.
`CSc1ccc(Cc2ccc(Cl)cc2Cl)nn1` gave TRPC6 activator inactive, TRPC6 inh inactive, TRPC4 block inactive, TRPC4 potent inactive and TRPC4 act inactive.
For Cc1noc(C)c1COc1ccc(C(=O)OCC(=O)NCCN2C(=O)CSC2=O)cc1 the results were TRPC6 activator inactive, TRPC6 inh inactive, TRPC4 block inactive, TRPC4 potent inactive and TRPC4 act inactive.
`O=c1c2ccccc2[nH]c(=S)n1CCN1CCCC1` gave TRPC6 activator inactive, TRPC6 inh inactive, TRPC4 block inactive, TRPC4 potent inactive and TRPC4 act inactive.
Screening O=C(Nc1ccc(F)cc1)Nc1cc(S(=O)(=O)N2CCOCC2)ccc1N1CCCC1 returned TRPC6 activator inactive, TRPC6 inh inactive, TRPC4 block inactive, TRPC4 potent 39 and TRPC4 act inactive.
For CCc1nc(NCCc2ccccn2)c2nnn(Cc3ccccc3F)c2n1 the results were TRPC6 activator inactive, TRPC6 inh inactive, TRPC4 block inactive, TRPC4 potent inactive and TRPC4 act 186.
O=Cc1coc2c(ccc3ccccc32)c1=O was read as TRPC6 activator inactive, TRPC6 inh inactive, TRPC4 block -5, TRPC4 potent inactive and TRPC4 act inactive.
For CCCCN(CC)CCCNC(=O)c1ccc(CS(=O)(=O)c2c(Cl)cccc2Cl)o1 the results were TRPC6 activator inactive, TRPC6 inh inactive, TRPC4 block inactive, TRPC4 potent inactive and TRPC4 act 62.
COc1cccc2[nH]c3c(Cl)ncnc3c12 was read as TRPC6 activator inactive, TRPC6 inh inactive, TRPC4 block inactive, TRPC4 potent inactive and TRPC4 act inactive.
For COc1ccc2nc(C)cc(NCc3ccc(F)cc3)c2c1 the results were TRPC6 activator inactive, TRPC6 inh inactive, TRPC4 block -6, TRPC4 potent inactive and TRPC4 act inactive.
c1ccc(N2CCN(c3nc(-c4ccccn4)nc4ccccc34)CC2)cc1 was read as TRPC6 activator inactive, TRPC6 inh -5.62, TRPC4 block inactive, TRPC4 potent inactive and TRPC4 act inactive.
COc1ccc(Cl)cc1NS(=O)(=O)N1CCOCC1 was read as TRPC6 activator inactive, TRPC6 inh inactive, TRPC4 block inactive, TRPC4 potent inactive and TRPC4 act inactive.
Cc1ccc(NC(=O)CN2CCc3ccccc3C2)cc1S(=O)(=O)N1CCOCC1 was read as TRPC6 activator inactive, TRPC6 inh inactive, TRPC4 block -9, TRPC4 potent inactive and TRPC4 act 70.
`Cc1nc2sc(C(=O)Nc3ccccc3)c(N)c2c(C)c1[N+](=O)[O-]` gave TRPC6 activator inactive, TRPC6 inh inactive, TRPC4 block inactive, TRPC4 potent inactive and TRPC4 act inactive.
Screening COc1cccc(Cn2c(Oc3cccc(C)c3)nc3c2c(=O)n(C)c(=O)n3C)c1 returned TRPC6 activator inactive, TRPC6 inh inactive, TRPC4 block inactive, TRPC4 potent inactive and TRPC4 act inactive.
`O=C(NC(=S)Nc1sc2c(c1C(=O)O)CCCC2)c1ccccc1` gave TRPC6 activator inactive, TRPC6 inh inactive, TRPC4 block inactive, TRPC4 potent inactive and TRPC4 act inactive.
Screening COc1cc2ccccc2c2c1CCCC2=O returned TRPC6 activator inactive, TRPC6 inh inactive, TRPC4 block -6, TRPC4 potent inactive and TRPC4 act inactive.
`CCOC(=O)Cn1c(=O)oc2cc(S(=O)(=O)N3CCCC(C(=O)OCC)C3)ccc21` (stereo not drawn) gave TRPC6 activator inactive, TRPC6 inh inactive, TRPC4 block inactive, TRPC4 potent inactive and TRPC4 act inactive.
For Cc1cc(NC(=O)Nc2cccc(Cl)c2)n(-c2ccccn2)n1 the results were TRPC6 activator inactive, TRPC6 inh -5.2, TRPC4 block inactive, TRPC4 potent inactive and TRPC4 act inactive.
`Clc1ccc(OCCN2CCCCC2)cc1Cl` gave TRPC6 activator inactive, TRPC6 inh inactive, TRPC4 block inactive, TRPC4 potent 26 and TRPC4 act inactive.
`Cc1cc(C(=O)NCCCN2CCN(c3cc(Cl)ccc3C)CC2)n(-c2ccccc2)n1` gave TRPC6 activator inactive, TRPC6 inh inactive, TRPC4 block -6, TRPC4 potent inactive and TRPC4 act inactive.
Screening COC(=O)C1=C(COc2ccccc2)NC(=O)NC1c1ccc(Br)cc1 (stereo not drawn) returned TRPC6 activator inactive, TRPC6 inh inactive, TRPC4 block inactive, TRPC4 potent inactive and TRPC4 act inactive.
Screening CN(CC(=O)Nc1ccc(F)cc1)C(=O)COC(=O)C1CCN(c2ccc(C(F)(F)F)cn2)CC1 returned TRPC6 activator inactive, TRPC6 inh inactive, TRPC4 block -5, TRPC4 potent inactive and TRPC4 act inactive.
COc1cccc(CCc2nnc(CCC(=O)N3CCN(Cc4ccccn4)CC3)o2)c1 was read as TRPC6 activator inactive, TRPC6 inh inactive, TRPC4 block inactive, TRPC4 potent inactive and TRPC4 act inactive.
O=C1Nc2cc(C(=O)NCCCN3CCOCC3)ccc2S/C1=C/c1ccccc1F was read as TRPC6 activator inactive, TRPC6 inh inactive, TRPC4 block -6, TRPC4 potent inactive and TRPC4 act inactive.
Cc1ccc(Cl)c(OCC(=O)Nc2ccccc2N2CCCCC2)c1 was read as TRPC6 activator inactive, TRPC6 inh inactive, TRPC4 block inactive, TRPC4 potent inactive and TRPC4 act inactive.
Screening O=C(CSc1nnc(NC(=O)c2ccc3c(c2)OCO3)s1)NCc1ccco1 returned TRPC6 activator inactive, TRPC6 inh inactive, TRPC4 block inactive, TRPC4 potent 11 and TRPC4 act inactive.
O=C(Nc1ccc2oc(=O)ccc2c1)c1cc2ccccc2o1 was read as TRPC6 activator inactive, TRPC6 inh inactive, TRPC4 block inactive, TRPC4 potent inactive and TRPC4 act inactive.
COc1ccc(CSCCN)cc1Cl was read as TRPC6 activator inactive, TRPC6 inh inactive, TRPC4 block inactive, TRPC4 potent inactive and TRPC4 act 103.
Screening O=C(O)c1ccc(Cl)cc1Nc1nc2cc(Cl)ccc2o1 returned TRPC6 activator inactive, TRPC6 inh inactive, TRPC4 block -6, TRPC4 potent inactive and TRPC4 act inactive.
Screening Cc1cc([N+](=O)[O-])nn1Cc1noc(C(=O)NCCc2ccccn2)n1 returned TRPC6 activator inactive, TRPC6 inh inactive, TRPC4 block inactive, TRPC4 potent inactive and TRPC4 act 79.
Screening CC(=O)C1=C(O)C(=O)N(Cc2ccccc2)C1c1ccc(F)cc1 (stereo not drawn) returned TRPC6 activator inactive, TRPC6 inh inactive, TRPC4 block inactive, TRPC4 potent inactive and TRPC4 act inactive.
